Laboratory results published in paper PMC11359639 (ACS Omega, 2024).
“Also recorded” adds a separate entry of the source.

Experiments:
IL-1β = IL-1β level in supernatant of LPS-induced RAW264.7 cells; format: cell-based; settings: RAW264.7 cells supernatant, LPS 1 μg/mL, 1 μM, 48 h
Summary of the method: (§1)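 RAW264.7 cells were allowed to attach, then the medium was replaced with 1 μg/mL LPS plus test compound at final concentrations of 1, 10 and 100 μM, with DMSO used for solubilisation where needed. […] After 48 h culture, the supernatant was assayed for IL-1β, IL-6 and TNF-α. Values are means of three independent experiments, mean ± SD, compared by one-way ANOVA.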

IL-6 [1] = assay: IL-6 level in supernatant of LPS-induced RAW264.7 cells; format: cell-based; settings: RAW264.7 cells supernatant, LPS 1 μg/mL, 1 μM, 48 h
Summary of the method: as §1

TNF-α [2] = assay: TNF-α level in supernatant of LPS-induced RAW264.7 cells; format: cell-based; settings: RAW264.7 cells supernatant, LPS 1 μg/mL, 1 μM, 48 h
Summary of the method: as §1

TLR4 [3] = assay: TLR4 mRNA expression in RAW264.7 cells by RT-PCR; format: cell-based; settings: LPS-induced RAW264.7 cells, 1 μM, 24 h, vs model group
NF-κB [4] = assay: NF-κB protein expression in RAW264.7 cells by immunofluorescence; format: cell-based; settings: LPS-induced RAW264.7 cells, 1 μM, 24 h, vs model group
TLR4 [5] = assay: TLR4 protein expression in RAW264.7 cells by immunofluorescence; format: cell-based; settings: LPS-induced RAW264.7 cells, 1 μM, 24 h, vs model group
Summary of the method: (§2)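 They were PBS-washed, fixed in 4% fixative for 45 min, permeabilised with 0.25% Triton for 15 min and blocked with 5% BSA for 10 min. Staining used rabbit anti-mouse TLR4 or TNF-α (1:100, 4 °C overnight), FITC anti-rabbit (1:400, 37 °C, 30 min) and DAPI. Mean cell fluorescence was read by confocal microscopy.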

NF-κB [6] = assay: NF-κB protein expression in RAW264.7 cells by Western blot; format: cell-based; settings: LPS-induced RAW264.7 cells, 1 μM, 24 h, vs model group
TNF-α [7] = assay: TNF-α protein expression in RAW264.7 cells by immunofluorescence; format: cell-based; settings: LPS-induced RAW264.7 cells, 1 μM, 24 h, vs model group
Summary of the method: as §2

[8] = system: CIA (collagen-induced arthritis) model; assay: Rat CIA; format: in vivo; settings: for paw volume of rats: CIA rats, 15 days
NF-κB [9] = assay: NF-κB mRNA expression in RAW264.7 cells by RT-PCR; format: cell-based; settings: LPS-induced RAW264.7 cells, 1 μM, 24 h, vs model group
[10] = Pharmacokinetics in Sprague-Dawley rats; format: in vivo, rat; settings: for maximum concentration: SD rats; for half-life: male, Sprague-Dawley, rat, plasma
Summary of the method: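 Male SD rats (6–8 weeks) received test compound in 10% DMSO + 10% Solutol HS15 + 80% (20% HP-β-CD saline), either 20 mg/kg via foot dorsal vein or 100 mg/kg by oral gavage. Samples were kept on wet ice and spun at 2000g for 5 min at 4 °C within 15 min. Plasma was analysed by LC-MS/MS.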

TNF-α [11] = assay: Rat CIA model, serum TNF-α concentration; format: in vivo; settings: CIA rats, 50 and 100 (mg/kg)/day oral, compared with model group
IL-6 [12] = assay: Rat CIA model, serum IL-6 concentration; format: in vivo; settings: CIA rats, 50 and 100 (mg/kg)/day oral, compared with model group
TNF-α [13] = assay: TNF-α mRNA expression in RAW264.7 cells by RT-PCR; format: cell-based; settings: LPS-induced RAW264.7 cells, 1 μM, 24 h, vs model group
TLR4 [14] = assay: TLR4 protein expression in RAW264.7 cells by Western blot; format: cell-based; settings: LPS-induced RAW264.7 cells, 1 μM, 24 h, vs model group
Summary of the method: (§3)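 Lysis was in RIPA containing 1% PMSF on ice for 3–4 h, followed by centrifugation at 12000 rpm for 15 min. Supernatants were stored at −80 °C, and TLR4 and TNF-α protein were detected by Western blot.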

TNF-α [15] = assay: TNF-α protein expression in RAW264.7 cells by Western blot; format: cell-based; settings: LPS-induced RAW264.7 cells, 1 μM, 24 h, vs model group
Summary of the method: as §3

## CCCCCC1C(=O)C(C(=O)CC(C)=O)CC1CC(=O)OC (stereo not drawn) [Compound 3j, Methyl 2-(3-oxo-4-(3-oxobutanoyl)-2-pentylcyclopentyl)acetate]
IL-1β
  Inflammatory factor IL-1β: 488.8 ± 66.1 pg/L
IL-6 [1]
  Inflammatory factor IL-6: 163.8 ± 25.9 pg/L
TNF-α [2]
  Inflammatory factor TNF-α: 400.6 ± 60.2 pg/L

## CCOC(=O)C1CCC(C(=O)CC(C)=O)C1=O (stereo not drawn) [Compound 3h, Ethyl 2-oxo-3-(3-oxobutanoyl)cyclopentane-1-carboxylate]
IL-1β
  Inflammatory factor IL-1β: 506.0 ± 65.1 pg/L
IL-6 [1]
  Inflammatory factor IL-6: 197.4 ± 21.3 pg/L
TNF-α [2]
  Inflammatory factor TNF-α: 524.7 ± 48.5 pg/L

## CC(=O)CC(=O)C1CCCC1=O (stereo not drawn) [Compound 3a, 1-(2-Oxocyclopentyl)butane-1,3-dione]
IL-1β
  Inflammatory factor IL-1β: 512.0 ± 85.0 pg/L
IL-6 [1]
  Inflammatory factor IL-6: 196.2 ± 14.3 pg/L
TNF-α [2]
  Inflammatory factor TNF-α: 520.6 ± 54.6 pg/L

## CC(=O)CC(=O)C1CC(C)C(=O)C1=O (stereo not drawn) [Compound 3k, 3-Methyl-5-(3-oxobutanoyl) cyclopentane-1,2-dione]
TLR4 [3]
  expression of TLR4 gene (RT-PCR): significant down-regulated
IL-1β
  Inflammatory factor IL-1β: 278.6 ± 58.1 pg/L
NF-κB [4]
  expression of NF-κB protein (immunofluorescence): significantly down-regulated
IL-6 [1]
  Inflammatory factor IL-6: 96.6 ± 9.8 pg/L
TLR4 [5]
  expression of TLR4 protein (immunofluorescence): significantly down-regulated
NF-κB [6]
  expression of NF-κB protein (Western blot): significantly down-regulated
TNF-α [7]
  expression of TNF-α protein (immunofluorescence): significantly down-regulated
[8]; high dose 100 (mg/kg)/day oral
  paw volume of rats: basically unchanged
[8]; low dose 50 (mg/kg)/day oral
  paw volume of rats: basically unchanged
[8]; administered orally
  effect in collagen-induced arthritis model compared with methotrexate: effects similar to those of methotrexate; also recorded: effect similar to that of the positive control group methotrexate
NF-κB [9]
  expression of NF-κB gene (RT-PCR): significant down-regulated
[10]; intravenous dose 20 mg/kg
  maximum concentration: 1603 ng/mL
[10]; oral dose 100 mg/kg
  maximum concentration: 2014 ng/mL
[10]; iv, 20 mg/kg
  half-life: 30 to 60 min
[10]; po, 100 mg/kg
  half-life: 30 to 60 min
TNF-α [2]
  Inflammatory factor TNF-α: 217.8 ± 20.3 pg/L
TNF-α [11]
  serum TNF-α concentration: decreased significantly and reached the normal level
IL-6 [12]
  serum IL-6 concentration: decreased significantly and reached the normal level
TNF-α [13]
  expression of TNF-α gene (RT-PCR): significant down-regulated
TLR4 [14]
  expression of TLR4 protein (Western blot): significantly down-regulated
TNF-α [15]
  expression of TNF-α protein (Western blot): significantly down-regulated

## CN(Cc1cnc2nc(N)nc(N)c2n1)c1ccc(C(=O)N[C@@H](CCC(=O)O)C(=O)O)cc1 [methotrexate, reference compound]
TLR4 [3]
  expression of TLR4 gene (RT-PCR): significantly down-regulated
IL-1β
  Inflammatory factor IL-1β: 337.6 ± 47.8 pg/L
IL-6 [1]
  Inflammatory factor IL-6: 114.1 ± 2.8 pg/L
TLR4 [5]
  expression of TLR4 protein (immunofluorescence): significantly down-regulated
TNF-α [7]
  expression of TNF-α protein (immunofluorescence): significantly down-regulated
TNF-α [2]
  Inflammatory factor TNF-α: 236.8 ± 18.7 pg/L
TNF-α [13]
  expression of TNF-α gene (RT-PCR): significantly down-regulated
TLR4 [14]
  expression of TLR4 protein (Western blot): significantly down-regulated
TNF-α [15]
  expression of TNF-α protein (Western blot): significantly down-regulated

## COC(=O)C1CCC(C(=O)CC(C)=O)C1=O (stereo not drawn) [Compound 3g, Methyl 2-oxo-3-(3-oxobutanoyl)cyclopentane-1-carboxylate]
IL-1β
  Inflammatory factor IL-1β: 408.2 ± 69.1 pg/L
IL-6 [1]
  Inflammatory factor IL-6: 170.3 ± 25.3 pg/L
TNF-α [2]
  Inflammatory factor TNF-α: 339.8 ± 49.2 pg/L

## CC(=O)CC(=O)C1CCC(C(C)=O)C1=O (stereo not drawn) [Compound 3i, 1-(3-Acetyl-2-oxocyclopentyl)butane-1,3-dione]
IL-1β
  Inflammatory factor IL-1β: 558.4 ± 66.9 pg/L
IL-6 [1]
  Inflammatory factor IL-6: 205.2 ± 25.9 pg/L
TNF-α [2]
  Inflammatory factor TNF-α: 424.5 ± 87.6 pg/L
